Source: PubChem BioAssay
DAGLB inhibitor: diacylglycerol lipase beta (human) inhibition; Q8NCG7; HEK293T DAGLB membrane lysate, EnzChek fluorogenic substrate; inhibition, % at 5.17 µM; 340,000 tested, 0.059% active; AID 504411; in the data active = inhibition above about 34%
GRK2 aptamer HTS: blocks RNA aptamer binding to human GRK2; P25098; bead flow cytometry, FAM-aptamer displacement from GRK2; inhibition of aptamer binding, % at 10 µM; 330,000 tested, 0.59% active; AID 488847;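 active = inhibition of aptamer binding above 40%, roughly 3 SD of noise, on plates passing a quality check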;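 also: median bead fluorescence of bound FAM aptamer so fluorescent compounds give negative values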
Target sequence (P25098 whole entry, looked up): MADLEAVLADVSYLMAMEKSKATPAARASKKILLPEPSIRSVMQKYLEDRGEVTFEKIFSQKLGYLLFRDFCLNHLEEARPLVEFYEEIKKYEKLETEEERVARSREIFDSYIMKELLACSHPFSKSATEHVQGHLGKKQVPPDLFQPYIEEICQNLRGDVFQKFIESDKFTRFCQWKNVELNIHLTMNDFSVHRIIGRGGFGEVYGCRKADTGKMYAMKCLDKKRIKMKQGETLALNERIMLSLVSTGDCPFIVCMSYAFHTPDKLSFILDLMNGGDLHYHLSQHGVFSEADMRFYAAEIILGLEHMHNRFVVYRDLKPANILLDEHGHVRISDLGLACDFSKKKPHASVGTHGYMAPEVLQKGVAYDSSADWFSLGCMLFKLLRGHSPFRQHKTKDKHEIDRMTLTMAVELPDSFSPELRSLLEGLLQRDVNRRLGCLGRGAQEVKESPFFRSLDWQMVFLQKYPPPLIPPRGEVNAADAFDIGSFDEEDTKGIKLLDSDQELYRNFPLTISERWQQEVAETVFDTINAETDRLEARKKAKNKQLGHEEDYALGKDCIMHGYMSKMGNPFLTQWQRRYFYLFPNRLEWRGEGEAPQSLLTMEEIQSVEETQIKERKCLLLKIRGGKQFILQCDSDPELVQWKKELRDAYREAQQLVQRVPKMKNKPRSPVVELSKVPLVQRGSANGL
core dimer inh: HCV core protein dimerization inhibition; TR-FRET GST/Flag-core106 dimerization, 1536-well; inhibition, % at 5 µM; 300,000 tested, 0.33% active; AID 1899;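 active = inhibition above the mean of all tested compounds plus 3 SD, set per screening campaign, cut at about 45% in these data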
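Test system: GST/Flag-tagged HCV core106 proteins; Medium: KF-containing HEPES buffer, pH 7.45, DTT, CHAPS, BSA; Times: compound-protein-antibody incubation 4 h at 22.5 °C; Detection: TR-FRET 671 and 617 nm emission; Benchmarks: wells lacking GST-core106 and wells with excess unlabelled core106.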
HCV NS3 hel inh: blocks Hepatitis C virus NS3 helicase unwinding; 290,000 tested, 0.56% active; NS3 helicase DNA unwinding, Cy5 molecular beacon fluorescence; AID 1800; inhibition, % at 10.9 µM;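 active = inhibition above the mean of all tested compounds plus 3 SD, set per campaign, cut at about 35% in these data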
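Control set: DMSO versus 110 µM thioflavine S; Material: NS3 helicase fragment of HCV; Measured by: Cy5 fluorescence at 0 and 60 min, beacon hairpin quenching; Read-out basis: percent inhibition from t60/t0 fluorescence ratio; Times: reaction time 60 min, 25 °C; Repeats: single replicate; Compound dosing: single dose, 10.9 µM nominal final, DMSO 0.8% final.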
GPR7 antag: antagonists of human GPR7 (neuropeptides B/W receptor 1); 290,000 tested, 1.1% active; inhibition, % at 4.4 µM; AID 1861; GPR7-expressing cells, fluorescence antagonist assay; in the data active = inhibition above about 16%, passing the limit was not always enough;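 also: cells stimulated with the agonist NPW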
FID counter: displaces DNA intercalator in HCV helicase counter-screen. DNA fluorescent intercalator displacement, fluorescence. 290,000 tested, 0.17% active. AID 1845. inhibition, % at 7.9 µM; in the data active = inhibition above about 37%;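 also: higher means more ethidium bromide displaced from hairpin DNA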
GRK2 CP1: confirmation of human GRK2 inhibitors displacing RNA aptamer; bead-bound GRK2, FAM-aptamer displacement, flow cytometry; 2,000 tested, 4% active; shares compounds with GRK2 aptamer HTS; AID 504451; aptamer displacement, % at 10 µM;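 active = aptamer displacement above 40%, near three times the noise of non-fluorescent compounds, on plates passing quality checks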;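 also: negative values mostly reflect intrinsic compound fluorescence rather than true enhancement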
Aptamer quench: counter-screen for GRK2 aptamer inhibitors: fluorescent aptamer quenchers. Fluorescent RNA aptamer beads, quenching, flow cytometry; active compounds read high. AID 504521. shares compounds with GRK2 aptamer HTS. 110 tested, under 10 active. fluorescence change (kMESF span), kMESF (test concentration not listed);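 active = compounds whose bead fluorescence drops by more than 37 kMESF across the dose range, marking them as dye quenchers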
Aptamer quench SP: counter-screen for GRK2 aptamer inhibitors: fluorescent aptamer quenchers. shares compounds with GRK2 aptamer HTS. Carboxyfluorescein RNA aptamer on beads, flow cytometry quenching; active compounds read low. fluorescence response (% of DMSO), % at 10 µM. 2,000 tested, under 10 active. AID 504580;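 active = compounds that quench the bead-bound fluorescent RNA probe, cutting fluorescence to under half of the solvent control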;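 also: counterscreen run without GRK2 so only probe quenching by compound is measured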
GRK2 confirm 2: confirmation of human GRK2 inhibitors binding RNA aptamer site | shares compounds with GRK2 aptamer HTS | bead-bound GRK2, FAM-aptamer displacement, flow cytometry | inhibition of aptamer binding, % at 10 µM | 360 tested, under 10 active;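 active = inhibition of aptamer binding above 40%, about triple the noise seen with nonglowing compounds, on plates passing quality control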;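 also: negative values mostly come from compounds that fluoresce themselves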
FAM quench SP: aptamer fluorescence quenching in GRK2 counter-screen | shares compounds with GRK2 aptamer HTS | carboxyfluorescein RNA aptamer beads, flow cytometry quenching; active compounds read low | fluorescence response vs DMSO, % at 10 µM | 360 tested, under 10 active | AID 588494;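 active = response vs DMSO under 50%, meaning signal dropped by over half, treated as fluorescence quencher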;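 also: labelled aptamer on streptavidin beads without GRK2 as a quench counter-screen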
DAGLB inh conf: DAGLB (human) inhibition, confirmation screen. shares compounds with DAGLB inhibitor. HEK293T DAGLB membrane lysate, EnzChek fluorogenic substrate. inhibition, % at 5.17 µM. 190 tested, 73% active;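 active = mean inhibition over triplicate wells above a set limit taken from the primary lipase screen, cut at about 34% in these data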
Numbers stand for hits; 0 = inactive; - = not tested or not shown. A selection: hits, their analogues and other compounds. The true share with any hit is near 2.2%.

SMILES	DAGLB inhibitor	GRK2 aptamer HTS	core dimer inh	HCV NS3 hel inh	GPR7 antag	FID counter	GRK2 CP1	Aptamer quench SP	others
CCOc1ccc(N=Cc2c(O)n(CCc3ccc(OC)c(OC)c3)c(=O)[nH]c2=O)cc1	0	100.0	0	0	0	0	0	0
CCC1CCC(C)N(N=O)C1 (stereo not given)	0	-	-	-	-	-	-	-
C[C@]12CCC3C(CC[C@H]4C[C@H](O)CC[C@]34C)C1CC(=O)[C@@H]2O (stereo not given in full)	0	100.0	-	-	-	-	0	0
Cc1ccsc1C(=O)C1CCCN(Cc2cnc(N(C)C)s2)C1 (stereo not given)	-	0	0	0	0	0	-	-
CN1C2CCC1/C(=C/c1ccccn1)C(=O)/C2=C\c1ccccn1	0	92.0	0	0	0	0	0	0
COC1=CC(=O)[C@]2(C=C1OC)OC[C@@H]1Oc3c(ccc4c3C=CC(C)(C)O4)C(=O)[C@@H]12	-	0	-	-	-	-	-	-
COc1cc(/C=C/c2nc3ccccc3c(=O)n2-c2ccccc2O)ccc1O	0	48.0	0	0	0	0	0	0
Cc1ccc(-c2nc3ccccc3c(=O)n2-c2ncccc2C)cc1	0	60.0	0	0	0	0	0	0
ClCC(Br)CBr (stereo not given)	0	0	-	-	-	-	-	-
CC(C(N)=O)N1CC(c2ccccc2)CC1=O (stereo not given)	0	0	0	0	0	0	-	-
O=c1[nH]c(=S)n(-c2ccccc2Cl)c(O)c1C=NCCN1CCNCC1	0	0	-	0	0	0	-	-
Cc1ccc2c(c1)C1CN(C)CCC1N2C(=O)COc1ccc(S(=O)(=O)N2CCOCC2)cc1 (stereo not given)	0	0	0	0	0	0	0	0
COC(=O)C1=C(c2ccccc2OCc2ccccc2)C[C@@H]2CC[C@H]1N2C(=O)NCc1ccc(Br)cc1	0	0	-	-	-	-	-	-
N/C(=N\[N+](=O)[O-])N1CCN(C(=O)OC2CCCC2)CC1	0	0	0	0	0	0	-	-
Nc1ccc2ccc3cccc[n+]3c2c1	0	52.0	0	0	0	0	0	44.3
CN1/C(=C\C=C2C(=O)NC(=S)NC2=O)C(C)(C)c2ccccc21	0	-	-	0	0	0	-	-
CCCN1CCC2(CC1)NC(CO)(CO)CO2	0	0	0	0	0	0	-	-
CC[C@]12CC[C@H](O)CC1=CCC1C2CC[C@]2(C)C(=O)CCC12 (stereo not given in full)	-	42.0	-	-	-	-	-	-	GRK2 confirm 2=0;FAM quench SP=0
N#CCCCCC#N	0	0	-	-	-	-	-	-
Cc1ccc2c(c1)C1CN(C)CCC1N2C(=O)Cc1cccs1 (stereo not given)	0	0	0	0	0	0	-	-
CCc1nc2ccc(N3CCN(C)CC3)cc2nc1CC	0	100.0	0	0	0	0	0	0
O=c1[nH]c(=S)n(-c2cccc(Cl)c2)c(O)c1C=NCCN1CCNCC1	0	0	0	0	0	0	-	-
NP(=O)(OCCCc1ccccc1)Oc1ccc(Cl)cc1 (stereo not given)	35.3	0	0	0	0	0	-	-	DAGLB inh conf=34.8
COc1cc(C2SCC(=O)Nc3c2c(C)nn3-c2ccccc2)cc(OC)c1OC (stereo not given)	0	0	0	0	0	0	-	-
Cc1cccnc1-n1c(-c2ccccc2)nc2ccccc2c1=O	0	0	0	0	0	0	-	-
SMILES	DAGLB inhibitor	GRK2 aptamer HTS	core dimer inh	HCV NS3 hel inh	GPR7 antag	FID counter	GRK2 CP1	Aptamer quench SP	others
Cc1ccsc1C(=O)C1CCCN(Cc2cnc(N3CCOCC3)s2)C1 (stereo not given)	0	0	0	0	0	0	0	0
Cc1nn(-c2ccccc2)c2c1C(c1ccc3c(c1)OCO3)SCC(=O)N2 (stereo not given)	0	0	0	0	0	0	0	0
O=c1[nH]c(=S)n(-c2ccccc2)c(O)c1C=NCCN1CCNCC1	0	89.0	-	0	0	0	0	0
COc1ccc(C(=O)C23CN4CN(CN(C4)C2)C3)cc1	0	43.0	0	0	0	0	0	0
CCN1CCC2(CC1)NC(CO)(CO)CO2	0	48.0	0	0	0	0	0	0
Cn1ncnc2c(=O)n(C)c(=O)nc1-2	0	61.0	0	-	-	-	72.6	0	Aptamer quench=0
CC(C(N)=O)N1CC(c2ccc(Cl)cc2)CC1=O (stereo not given)	0	50.0	0	0	0	0	0	0
O=C(c1ccc(Br)cc1)C12CN3CN(CN(C3)C1)C2	0	0	0	0	0	0	-	-
Cc1cc(=O)oc2cc(OCC(=O)N3CCN(C(C)c4ccccc4)CC3)c(Cl)cc12 (stereo not given)	0	0	-	-	-	-	0	0
CC1(C)OC(c2ccccc2)=C/C(=C/C=C2C(=O)NC(=S)NC2=O)O1	-	48.0	0	0	0	0	0	0
COC(=O)C1=C(c2ccc(-c3ccccc3)c(F)c2)C[C@@H]2CC[C@H]1N2C(=O)NCc1ccco1	0	0	-	-	-	-	-	-
Cc1ccc2c(c1)C1CN(C)CCC1N2C(=O)/C=C/c1ccc2c(c1)OCO2 (stereo not given)	0	64.0	0	0	0	0	0	0
Cc1cc(=O)oc2cc(OCC(=O)N3C[C@H]4C[C@@H](C3)c3cccc(=O)n3C4)c(Cl)cc12	0	0	0	0	0	0	-	-
C[C@@H]1CN([C@H](C)CO)C(=O)CCCn2nncc2CO[C@H]1CN(C)C(=O)Oc1ccccc1	0	-	-	-	-	-	-	-
